Legend:
[1] = tested on: Saccharomyces cerevisiae; assay: Growth inhibition of GTT2-deficient Saccharomyces cerevisiae YLL060C mutant at 20 ug/disc after 24 to 48 hrs by agar diffusion assay; type: functional; settings: read-out: DIZ
How it was run: (§1)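 S. cerevisiae deletion mutants or wild type grown on YPD, seeded into liquid agar medium at an optical density of 0.1. 6 mm paper discs soaked with methanolic compound solution were placed on the plates and incubated at 30 °C. Growth was checked after 1 and 2 days, and the inhibition zone diameter was recorded in mm.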

[2] = tested on: SW-620; assay: Cytotoxicity against human SW620 cells; type: functional
[3] = tested on: M14; assay: Cytotoxicity against human M14 cells; type: functional
[4] = tested on: NCI-H522; assay: Cytotoxicity against human NCI-H522 cells; type: functional
[5] = tested on: HCC 2998; assay: Cytotoxicity against human HCC2998 cells; type: functional
[6] = tested on: A549; assay: Cytotoxicity against human A549 cells; type: functional
[7] = tested on: SNB-75; assay: Cytotoxicity against human SNB75 cells; type: functional
[8] = tested on: A498; assay: Cytotoxicity against human A498 cells; type: functional
[9] = tested on: Saccharomyces cerevisiae; assay: Growth inhibition of POS5-deficient Saccharomyces cerevisiae YPL188W mutant at 20 ug/disc after 24 to 48 hrs by agar diffusion assay; type: functional; settings: read-out: DIZ; how it was run: as §1
[10] = tested on: MCF7; assay: Cytotoxicity against human MCF7 cells; type: functional
[11] = tested on: OVCAR-4; assay: Cytotoxicity against human OVCAR4 cells; type: functional
[12] = tested on: NCI/ADR-RES; assay: Cytotoxicity against human NCI/ADR-RES cells; type: functional
[13] = tested on: DU-145; assay: Cytotoxicity against human DU145 cells; type: functional
[14] = tested on: Saccharomyces cerevisiae; assay: Growth inhibition of SOD2-deficient Saccharomyces cerevisiae YHR008C mutant at 20 ug/disc 24 to 48 hrs by agar diffusion assay; type: functional; settings: read-out: DIZ; how it was run: as §1
[15] = tested on: SF-539; assay: Cytotoxicity against human SF539 cells; type: functional
[16] = tested on: LOX IMVI; assay: Cytotoxicity against human LOXIMVI cells; type: functional
[17] = tested on: U-251; assay: Cytotoxicity against human U251 cells; type: functional
[18] = tested on: MDA-MB-231; assay: Cytotoxicity against human MDA-MB-231 cells; type: functional
[19] = tested on: HOP-92; assay: Cytotoxicity against human HOP92 cells; type: functional
[20] = tested on: UO-31; assay: Cytotoxicity against human UO31 cells; type: functional
[21] = tested on: A498; assay: Cytotoxicity against human A498 cells after 24 hrs by MTT assay; type: functional, cell-based; settings: A498, 24 h
How it was run: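 MTT assay. Cells were seeded at 50,000 cells/mL in medium with 10% fetal calf serum and grown for two days at 37 °C, 10% CO2. Serial dilutions of compound were then added for 24 h. MTT was added (final 0.5 mg/mL) for 2 h, and the formazan was pelleted, washed, dissolved in isopropanol with 0.4% HCl and read at 590 nm. IC50 is the concentration giving 50% of untreated-control absorbance, taken from dose-response curves; mean of two parallel experiments.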

[22] = tested on: TK-10; assay: Cytotoxicity against human TK10 cells; type: functional
[23] = tested on: BT-549; assay: Cytotoxicity against human BT549 cells; type: functional
[24] = tested on: Saccharomyces cerevisiae; assay: Growth inhibition of PST2-deficient Saccharomyces cerevisiae YDR032C mutant at 20 ug/disc 24 to 48 hrs by agar diffusion assay; type: functional; settings: read-out: DIZ; how it was run: as §1
[25] = tested on: HCT-15; assay: Cytotoxicity against human HCT15 cells; type: functional
[26] = Cytotoxicity against human 786-O cells; type: functional
[27] = tested on: MOLT-4; assay: Cytotoxicity against human MOLT4 cells; type: functional
[28] = tested on: Malme-3M; assay: Cytotoxicity against human MALME-3M cells; type: functional
[29] = tested on: SK-MEL-2; assay: Cytotoxicity against human SK-MEL-2 cells; type: functional
[30] = tested on: OVCAR-8; assay: Cytotoxicity against human OVCAR8 cells; type: functional
[31] = tested on: NCI-H23; assay: Cytotoxicity against human NCI-H23 cells; type: functional
[32] = tested on: SF-295; assay: Cytotoxicity against human SF295 cells; type: functional
[33] = tested on: OVCAR-3; assay: Cytotoxicity against human OVCAR3 cells; type: functional
[34] = tested on: T47D; assay: Cytotoxicity against human T47D cells; type: functional
[35] = tested on: MDA-MB-468; assay: Cytotoxicity against human MDA-MB-468 cells; type: functional
[36] = tested on: KM12; assay: Cytotoxicity against human KM12 cells; type: functional
[37] = tested on: Saccharomyces cerevisiae; assay: Growth inhibition of GSH2-deficient Saccharomyces cerevisiae YOL049W mutant at 20 ug/disc after 24 to 48 hrs by agar diffusion assay; type: functional; settings: read-out: DIZ; how it was run: as §1
[38] = tested on: NCI-H322M; assay: Cytotoxicity against human NCI-H322M cells; type: functional
[39] = tested on: RPMI-8226; assay: Cytotoxicity against human RPMI8226 cells; type: functional
[40] = tested on: SK-OV-3; assay: Cytotoxicity against human SKOV3 cells; type: functional
[41] = tested on: HL-60; assay: Cytotoxicity against human HL60 cells; type: functional

CC1=C([Se]CC(OC(=O)[C@@H](CO)NC(=O)OC(C)(C)C)C(=O)NC(C)(C)C)C(=O)c2ccccc2C1=O (stereo partly drawn)
zone of inhibition at 20 µg/disc [1]: 21 mm | GI50 [2]: 1.78 µM | LC50 [2]: 6.31 µM | TGI ([2]; read-out: pTGI (converted)): 3.31 µM | GI50 [3]: 1.66 µM | LC50 [3]: 5.62 µM | TGI ([3]; read-out: pTGI (converted)): 3.02 µM | GI50 [4]: 1.58 µM | LC50 [4]: 6.17 µM | TGI ([4]; read-out: pTGI (converted)): 3.16 µM | GI50 [5]: 1.82 µM | LC50 [5]: 5.75 µM | TGI ([5]; read-out: pTGI (converted)): 3.24 µM | GI50 [6]: 1.82 µM | LC50 [6]: 89.1 µM | TGI ([6]; read-out: pTGI (converted)): 9.33 µM | GI50 [7]: 1.29 µM | LC50 [7]: 5.13 µM | TGI ([7]; read-out: pTGI (converted)): 2.57 µM | GI50 [8]: 3.63 µM | LC50 (50% lethal concentration) [8]: 39.8 µM | TGI ([8]; read-out: pTGI (converted)): 15.1 µM | zone of inhibition at 20 µg/disc [9]: 11 mm | GI50 [10]: 1.74 µM | LC50 [10]: 8.91 µM | TGI ([10]; read-out: pTGI (converted)): 3.98 µM | GI50 [11]: 1.23 µM | LC50 [11]: 5.01 µM | TGI ([11]; read-out: pTGI (converted)): 2.51 µM | GI50 [12]: 1.62 µM | TGI ([12]; read-out: pTGI (converted)): 3.09 µM | GI50 [13]: 1.91 µM | LC50 [13]: 6.03 µM | TGI ([13]; read-out: pTGI (converted)): 3.39 µM | zone of inhibition at 20 µg/disc [14]: 19 mm | GI50 [15]: 1.58 µM | LC50 [15]: 5.89 µM | TGI ([15]; read-out: pTGI (converted)): 3.09 µM | GI50 [16]: 1.58 µM | LC50 [16]: 5.75 µM | TGI ([16]; read-out: pTGI (converted)): 3.02 µM | GI50 [17]: 0.977 µM | LC50 [17]: 6.61 µM | TGI ([17]; read-out: pTGI (converted)): 2.57 µM | GI50 [18]: 1.62 µM | LC50 [18]: 6.03 µM | TGI ([18]; read-out: pTGI (converted)): 3.16 µM | GI50 [19]: 1.86 µM | LC50 (50% lethal concentration) [19]: 6.31 µM | TGI ([19]; read-out: pTGI (converted)): 3.39 µM | GI50 [20]: 1.45 µM | LC50 [20]: 6.03 µM | TGI ([20]; read-out: pTGI (converted)): 2.95 µM | IC50 [21]: 5 µM | GI50 [22]: 2 µM | LC50 [22]: 6.03 µM | TGI ([22]; read-out: pTGI (converted)): 3.47 µM | GI50 [23]: 1.58 µM | LC50 [23]: 5.37 µM | TGI ([23]; read-out: pTGI (converted)): 2.95 µM | zone of inhibition at 20 µg/disc [24]: 11 mm | GI50 [25]: 2 µM | LC50 [25]: 7.94 µM | TGI ([25]; read-out: pTGI (converted)): 3.98 µM | GI50 ([26]; 786-0): 1.95 µM | LC50 ([26]; 786-0): 5.89 µM | TGI ([26]; 786-0, read-out: pTGI (converted)): 3.39 µM | GI50 [27]: 0.447 µM | LC50 [27]: > 100 µM | GI50 [28]: 2.04 µM | LC50 [28]: 6.92 µM | TGI ([28]; read-out: pTGI (converted)): 3.8 µM | GI50 [29]: 2.19 µM | LC50 [29]: 9.55 µM | TGI ([29]; read-out: pTGI (converted)): 4.57 µM | GI50 [30]: 1.86 µM | TGI ([30]; read-out: pTGI (converted)): 3.55 µM | GI50 [31]: 1.48 µM | LC50 [31]: 6.92 µM | TGI ([31]; read-out: pTGI (converted)): 3.24 µM | GI50 [32]: 0.316 µM | LC50 [32]: 22.4 µM | TGI ([32]; read-out: pTGI (converted)): 1.05 µM | GI50 [33]: 1.78 µM | LC50 [33]: 5.62 µM | TGI ([33]; read-out: pTGI (converted)): 3.16 µM | GI50 [34]: 0.331 µM | LC50 [34]: 8.91 µM | TGI ([34]; read-out: pTGI (converted)): 1.07 µM | GI50 [35]: 0.759 µM | LC50 [35]: 5.89 µM | TGI ([35]; read-out: pTGI (converted)): 2.29 µM | GI50 [36]: 1.51 µM | LC50 [36]: 5.5 µM | TGI ([36]; read-out: pTGI (converted)): 2.88 µM | zone of inhibition at 20 µg/disc [37]: 18 mm | GI50 [38]: 0.447 µM | LC50 [38]: 32.4 µM | TGI ([38]; read-out: pTGI (converted)): 3.72 µM | GI50 [39]: 2.75 µM | LC50 [39]: > 100 µM | TGI ([39]; read-out: pTGI (converted)): 8.91 µM | GI50 [40]: 1.26 µM | LC50 [40]: 5.13 µM | TGI ([40]; read-out: pTGI (converted)): 2.57 µM | GI50 [41]: 0.871 µM | LC50 [41]: > 100 µM | TGI ([41]; read-out: pTGI (converted)): 3.8 µM
